Experimental data published in ChEMBL document CHEMBL1145787, “Synthesis and structure-activity relationship of N-substituted 4-arylsulfonylpiperidine-4-hydroxamic acids as novel, orally active matrix metalloproteinase inhibitors for the treatment of osteoarthritis” (J Med Chem, 2003).

Tests used:
[1] = Time of peak concentration of compound was determined in dog at 25 mg/kg orally; assay type: ADME, organism-based, Canis lupus familiaris; parameters: dose 25 mg/kg, route oral; conditions: in vivo, po
In short: (§1)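 Single oral dose of 25 mg/kg in Sprague–Dawley rats, New Zealand rabbits, Beagle dogs and Cynomolgus monkeys. Mean plasma pharmacokinetics; Cmax is the maximum plasma concentration and Tmax is the time of peak concentration.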

[2] = Time of peak concentration of compound was determined in monkey at 25 mg/kg orally; assay type: ADME, organism-based; parameters: dose 25 mg/kg, route oral; conditions: simiiformes, in vivo, po; in short: as §1
[3] = Time of peak concentration of compound was determined in rat at 25 mg/kg orally; assay type: ADME, organism-based; parameters: dose 25 mg/kg, route oral; conditions: in vivo, po; in short: as §1
[4] = Oral bioavailability of compound was determined in monkey at 25 mg/kg orally; assay type: ADME, organism-based; conditions: simiiformes, in vivo, read-out: Bioavailabiility
[5] = Oral bioavailability of compound was determined in rabbit at 25 mg/kg orally; assay type: ADME, organism-based, Oryctolagus cuniculus; conditions: in vivo, read-out: Bioavailabiility
[6] = Apparent elimination half life of compound was determined in dog at 25 mg/kg orally; assay type: ADME, organism-based, Canis lupus familiaris; parameters: dose 25 mg/kg, route oral; conditions: in vivo, po
In short: (§2)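 Single-dose PK in Sprague–Dawley rats, New Zealand rabbits, Beagle dogs and cynomolgus monkeys. Dosing was 25 mg/kg oral or 5 mg/kg iv. Plasma concentration–time profiles gave the apparent elimination half-life (T1/2) and the area under the concentration–time curve (AUC). Parameters are reported as means.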

[7] = Apparent elimination half life of compound was determined in dogt at 5 mg/kg intravenously admn.; assay type: ADME, organism-based, Canis lupus familiaris; parameters: dose 5 mg/kg, route intravenous; conditions: dog, in vivo, iv; in short: as §2
[8] = Apparent elimination half life of compound was determined in monkey at 5 mg/kg intravenously admn.; assay type: ADME, organism-based; parameters: dose 5 mg/kg, route intravenous; conditions: simiiformes, in vivo, iv; in short: as §2
[9] = Apparent elimination half life of compound was determined in rabbit at 25 mg/kg orally; assay type: ADME, organism-based, Oryctolagus cuniculus; parameters: dose 25 mg/kg, route oral; conditions: in vivo, po; in short: as §2
[10] = Apparent elimination half life of compound was determined in rabbit at 5 mg/kg intravenously admn.; assay type: ADME, organism-based, Oryctolagus cuniculus; parameters: dose 5 mg/kg, route intravenous; conditions: in vivo, iv; in short: as §2
[11] = Apparent elimination half life of compound was determined in rat at 25 mg/kg orally; assay type: ADME, organism-based; parameters: dose 25 mg/kg, route oral; conditions: in vivo, po; in short: as §2
[12] = Apparent elimination half life of compound was determined in rat at 5 mg/kg intravenously admn.; assay type: ADME, organism-based; parameters: dose 5 mg/kg, route intravenous; conditions: in vivo, iv; in short: as §2
[13] = In vivo inhibitory activity against Matrix metalloprotease enzyme by dialysis implant assay, value is relative to activity of CGS-27023 (48+/-3) at 25 mg/kg. po; assay type: functional
Matrilysin = molecular target: T1, Matrilysin (Homo sapiens, UniProt P09237); assay: Inhibition of Matrix metalloprotease-7
T1 sequence (P09237 whole entry): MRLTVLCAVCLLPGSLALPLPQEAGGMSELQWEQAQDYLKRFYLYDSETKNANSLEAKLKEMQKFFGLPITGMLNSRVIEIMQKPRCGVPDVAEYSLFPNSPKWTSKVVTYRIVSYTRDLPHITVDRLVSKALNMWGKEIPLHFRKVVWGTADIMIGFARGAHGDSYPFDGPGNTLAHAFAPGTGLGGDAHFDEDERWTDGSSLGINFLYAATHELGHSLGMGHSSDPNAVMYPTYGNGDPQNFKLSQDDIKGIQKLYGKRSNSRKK
In short: (§3)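 Each inhibitor concentration was tested in triplicate. IC50 came from a four-parameter logistic fit of data within a single experiment and is reported as the mean of the triplicate values.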

[14] = In vivo inhibition of Matrix metalloprotease enzyme by Sponge-wrapped cartilage assay, compared to activity of RS-130830 (20+/-2) at 5 mg/kg. po. bid; assay type: functional
[15] = In vivo inhibition of Matrix metalloprotease enzyme by Sponge-wrapped cartilage assay, compared to activity of RS-130830 (inactive) at 5 mg/kg. po. qd; assay type: functional
Neutrophil collagenase = Neutrophil collagenase (Homo sapiens, UniProt P22894); assay: Inhibition of Matrix metalloprotease-8; in short: as §3
[16] = molecular target: Matrix metalloproteinase-9 (Homo sapiens, UniProt P14780); assay: In vitro inhibitory activity against matrix metalloprotease-9.
Stromelysin-1 = Stromelysin-1 (Homo sapiens, UniProt P08254); assay: Inhibition of Matrix metalloprotease-3; in short: as §3
[17] = molecular target: Matrix metalloproteinase-14 (Homo sapiens, UniProt P50281); assay: Inhibition of Matrix metalloprotease-14
In short: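 Inhibitor concentrations run in triplicate; IC50 from a four-parameter logistic fit within a single experiment, reported as the mean of triplicate values.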

[18] = molecular target: 72 kDa type IV collagenase (Homo sapiens, UniProt P08253); assay: Inhibition of Matrix metalloprotease-2; in short: as §3
[19] = Apparent elimination half life of compound was determined in monkey at 25 mg/kg orally; assay type: ADME, organism-based; parameters: dose 25 mg/kg, route oral; conditions: simiiformes, in vivo, po; in short: as §2
[20] = Total clearance of compound was determined in dog at 5 mg/kg intravenously admn.; assay type: ADME, organism-based, Canis lupus familiaris; parameters: dose 5 mg/kg, route intravenous; conditions: in vivo, iv, read-out: CLT
In short: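 Single iv dose of 5 mg/kg in Sprague–Dawley rats, New Zealand rabbits, Beagle dogs and Cynomolgus monkeys. Mean plasma pharmacokinetics: C0 is the concentration at T=0, Vdss the volume of distribution at steady state, and CLT the total clearance.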

[21] = Time of peak concentration of compound was determined in rabbit at 25 mg/kg orally; assay type: ADME, organism-based, Oryctolagus cuniculus; parameters: dose 25 mg/kg, route oral; conditions: in vivo, po; in short: as §1
[22] = Oral bioavailability of compound was determined in rat at 25 mg/kg orally; assay type: ADME, organism-based; conditions: in vivo, read-out: Bioavailabiility
Collagenase 3 = Collagenase 3 (Homo sapiens, UniProt P45452)

Chain of Neutrophil collagenase (P22894 whole entry): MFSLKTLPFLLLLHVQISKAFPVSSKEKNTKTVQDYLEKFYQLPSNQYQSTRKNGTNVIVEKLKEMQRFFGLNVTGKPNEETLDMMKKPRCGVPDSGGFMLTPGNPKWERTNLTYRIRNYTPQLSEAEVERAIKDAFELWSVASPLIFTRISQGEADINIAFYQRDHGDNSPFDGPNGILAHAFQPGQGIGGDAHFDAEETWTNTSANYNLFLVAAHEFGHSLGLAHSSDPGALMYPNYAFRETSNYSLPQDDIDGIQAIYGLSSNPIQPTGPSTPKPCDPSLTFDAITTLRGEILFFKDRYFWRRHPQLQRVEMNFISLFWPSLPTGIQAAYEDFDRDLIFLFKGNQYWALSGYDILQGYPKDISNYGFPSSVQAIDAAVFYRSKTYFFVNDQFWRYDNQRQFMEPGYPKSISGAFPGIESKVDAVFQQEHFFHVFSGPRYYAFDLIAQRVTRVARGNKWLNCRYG
Chain of Stromelysin-1 (P08254 whole entry): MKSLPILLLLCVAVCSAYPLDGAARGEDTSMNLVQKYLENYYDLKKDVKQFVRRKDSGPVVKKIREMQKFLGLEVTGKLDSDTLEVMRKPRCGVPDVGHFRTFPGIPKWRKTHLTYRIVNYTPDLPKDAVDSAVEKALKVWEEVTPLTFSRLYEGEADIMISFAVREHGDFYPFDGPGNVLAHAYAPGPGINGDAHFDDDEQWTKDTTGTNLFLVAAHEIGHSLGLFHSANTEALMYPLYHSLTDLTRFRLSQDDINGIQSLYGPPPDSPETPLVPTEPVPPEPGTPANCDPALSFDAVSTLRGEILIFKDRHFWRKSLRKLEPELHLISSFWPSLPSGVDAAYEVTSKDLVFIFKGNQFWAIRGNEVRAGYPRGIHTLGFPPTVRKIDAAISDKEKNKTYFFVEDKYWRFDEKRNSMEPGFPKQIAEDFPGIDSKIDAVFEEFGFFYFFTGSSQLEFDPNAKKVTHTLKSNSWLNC
Chain of Matrix metalloproteinase-9 (P14780 whole entry): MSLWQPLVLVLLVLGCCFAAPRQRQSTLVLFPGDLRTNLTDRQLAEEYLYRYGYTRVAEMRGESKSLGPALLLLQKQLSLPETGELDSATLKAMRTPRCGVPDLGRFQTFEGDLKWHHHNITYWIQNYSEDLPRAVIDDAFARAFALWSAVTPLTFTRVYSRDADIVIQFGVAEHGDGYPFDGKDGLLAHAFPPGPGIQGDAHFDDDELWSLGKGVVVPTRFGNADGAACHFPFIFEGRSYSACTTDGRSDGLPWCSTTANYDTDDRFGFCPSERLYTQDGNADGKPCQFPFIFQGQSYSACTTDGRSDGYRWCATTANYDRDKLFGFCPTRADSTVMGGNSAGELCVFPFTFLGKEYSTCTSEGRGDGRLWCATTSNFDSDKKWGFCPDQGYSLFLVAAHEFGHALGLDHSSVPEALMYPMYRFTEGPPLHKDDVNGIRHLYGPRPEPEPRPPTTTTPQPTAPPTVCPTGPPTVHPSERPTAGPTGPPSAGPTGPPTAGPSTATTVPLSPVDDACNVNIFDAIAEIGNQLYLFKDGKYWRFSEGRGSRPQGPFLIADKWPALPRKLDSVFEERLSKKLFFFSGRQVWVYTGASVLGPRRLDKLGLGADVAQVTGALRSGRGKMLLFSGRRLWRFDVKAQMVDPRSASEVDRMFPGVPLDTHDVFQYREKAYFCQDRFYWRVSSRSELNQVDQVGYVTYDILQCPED
Chain of 72 kDa type IV collagenase (P08253 whole entry): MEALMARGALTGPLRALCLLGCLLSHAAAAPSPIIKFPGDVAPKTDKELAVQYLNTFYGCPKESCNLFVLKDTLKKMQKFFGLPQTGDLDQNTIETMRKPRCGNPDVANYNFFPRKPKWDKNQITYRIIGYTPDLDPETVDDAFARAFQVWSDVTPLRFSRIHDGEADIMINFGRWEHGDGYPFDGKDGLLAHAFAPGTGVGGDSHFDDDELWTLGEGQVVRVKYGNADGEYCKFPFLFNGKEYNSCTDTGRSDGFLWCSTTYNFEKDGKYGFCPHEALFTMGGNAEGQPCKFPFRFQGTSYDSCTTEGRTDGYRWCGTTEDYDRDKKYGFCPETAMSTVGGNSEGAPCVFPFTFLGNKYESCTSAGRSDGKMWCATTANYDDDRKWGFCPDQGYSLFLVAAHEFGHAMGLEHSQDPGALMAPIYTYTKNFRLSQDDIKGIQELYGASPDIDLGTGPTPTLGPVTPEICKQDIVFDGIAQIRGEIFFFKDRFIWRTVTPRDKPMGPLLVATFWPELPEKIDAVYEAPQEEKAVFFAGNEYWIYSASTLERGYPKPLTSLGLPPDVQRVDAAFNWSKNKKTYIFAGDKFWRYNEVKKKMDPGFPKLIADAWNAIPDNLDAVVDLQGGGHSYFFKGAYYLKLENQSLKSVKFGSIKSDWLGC

Tmax [1]: 3.5 h
Tmax [2]: 5.7 h
Tmax [3]: 1.5 h
bioavailability [4]: 37%
bioavailability [5]: 11%
half-life [6]: 17.6 h
half-life [7]: 13.5 h
half-life [8]: 20.7 h
half-life [9]: 7.14 h
half-life [10]: 11.8 h
half-life [11]: 10.7 h
half-life [12]: 4.4 h
IC50 (Matrilysin): 925 nM
IC50 (Neutrophil collagenase): 1 nM
IC50 [16]: 1 nM
IC50 (Stromelysin-1): 55 nM
IC50 [17]: 7 nM
IC50 [18]: 1 nM
half-life [19]: 20 h
clearance [20]: 0.1 mL/min/kg
Tmax [21]: 10 h
bioavailability [22]: 55%
IC50 (Collagenase 3): 1 nM
SMILES: O=C(NO)C1(S(=O)(=O)c2ccc(Oc3ccc(Cl)cc3)cc2)CCN(Cc2ccccc2)CC1
inhibition in vivo at 25 mg/kg [13]: 53%
inhibition in vivo at 5 mg/kg [14]: 53%
inhibition in vivo at 5 mg/kg [15]: 24%
